A short description of test [1]: OD615 S. cerevisiae growth inhibition, permissive medium, pilot counter-assay, permissive growth control for S. cerevisiae lifespan shortening project (AID 705;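 active means growth inhibition above 25% in both replicates, a cutoff set 3 SD above the mean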). The conditions noted are these: OD615, 24 h, at 10 µM, hits give high values. An outline of the steps:
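System: Engineered DeaD yeast | Buffer or medium: SC raffinose/galactose permissive medium | Incubation: Cells pre-grown 4 h, then 24 h compound exposure, 30 °C humidified | Measured by: Absorbance (optical density) at 615 nm | Read-out: Reduction in yeast growth (OD615)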

Test [2] is described as follows: Restrictive medium S. cerevisiae growth inhibition, OD615, pilot screen of yeast lifespan reduction project, restrictive growth control (AID 706;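 active means growth inhibition above a set limit, 3 SD over mean compound inhibition, in both replicates, cut at about 43% in these data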;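 further: modified DeaD lifespan yeast strain shifted to restrictive glucose medium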). The conditions noted are these: OD615, 48 h, at 10 µM, hits give high values. A digest of the protocol:
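Material: modified S. cerevisiae; Medium: glucose-based CSMM-D restrictive medium; Compound dosing: one concentration, 10 µM final, 0.25% DMSO; Incubation: 48 h compound exposure at 30 °C; Measured by: OD615.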

Test [3] can be described thus: viability gain of MRP-1-high H69AR cells under doxorubicin, pilot screen, MRP-1 activator project, CellTiter-Glo, duplicate (AID 807;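 active means viability increase at or above a cutoff of the median across tested compounds plus 3 SD, cut at about 8.5% in these data, passing the limit was not always enough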;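 further: compound pretreatment 18-22 h then 72 h combined with doxorubicin; 0% = doxorubicin alone and 100% = vehicle without doxorubicin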). The conditions noted are these: H69AR viability with doxorubicin, CellTiter-Glo luminescence; at 10 µM; hits give high values.
Test [4] can be described thus: growth suppression of beta-catenin knockout HCT116, pilot screen, human colon tumor cells (AID 823;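 active means cell viability at or below a set limit in both duplicate runs, the limit being the all-compound median minus 4 SD, cut at about 23% in these data, passing the limit was not always enough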;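 further: 0% = wells killed by 20 µM Hyamine and 100% = untreated DMSO cell wells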). Particulars: CellTiter-Glo, 60 h, at 10 µM, hits give low values.
Test [5] can be described thus: growth suppression of PTEN-deleted HCT116, pilot screen, cell-based, HCT116 clonal line, CellTiter-Glo (AID 824;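 active means viability at or below 27.92% in each of two runs, the all-compound median minus 4 SD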;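 further: 0% = 20 µM Hyamine control and 100% = vehicle cell control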). The conditions noted are these: 60 h, at 10 µM, hits give low values.
Test [6] can be described thus: inhibitors of the yeast RAM network, pilot screen, dse1pr::URA3 reporter, 5-FOA selection (AID 869;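 active means inhibition over a set limit, the all-compound mean plus 3 SD, in both replicate runs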;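 further: 0% = DMSO wells with no growth and 100% = 10 µM 1-NA-PP1 with full growth; RAM network block rescues cells from 5-FOA so hits raise OD615 growth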). Particulars: S. cerevisiae dse1pr::URA3 5-FOA growth, OD615, 2 d; at 10 µM; hits give high values; strain carries analog-sensitive mutant Cbk1 kinase.
Test [7] is described as follows: RAM signaling pathway blockade in yeast – S. cerevisiae, Pdr1DBD-CYC8 efflux-inhibited sensitized strain, primary screen (AID 1298).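 Further: 0% = DMSO untreated cells without growth and 100% = 10 µM 1-NA-PP1 full growth; higher means more yeast growth rescued from 5-FOA killing.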 The conditions noted are these: S. cerevisiae cbk1-as DSE1-URA3 strain, 5-FOA growth OD615, 2 d; at 50 µM; hits give high values.

A number with no mark means an inactive call. Results filed as inconclusive are left out. The source made the active and inactive calls.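 How the source made its calls, unless noted: active means RAM network inhibition above 8.4% in each of two replicates, 3 SD over the compound average; inconclusive means above 8.4% inhibition in only one replicate; inactive means 8.4% inhibition or less in each replicate.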

Turning to `O=C(Cn1nc(Cc2cccnc2)c2ccccc2c1=O)N1CCN(c2ccccn2)CC1`, the growth inhibition in test [1] is 4.64%; in test [2], 2.73%. Besides, the viability increase in test [3] was 0.48%. In addition, the viability in test [4] is 94.8%; in test [5] it was 100%. For the same compound, the inhibition in test [6] was 0.985%. In test [7], the RAM network inhibition is -0.56%.

For the compound `CSC1=NCCN1C(=O)COc1ccc2ccccc2c1`, the figures for the growth inhibition in test [1] and in test [2] were -2.13% and -6.38%, respectively. Also, in test [3], the viability increase is 0.69%. For the same compound, the viability in test [4] was 98.9%; in test [5], 101%. In addition, the inhibition in test [6] was 2.77%. Moreover, in test [7], the RAM network inhibition is -0.94%.

In the case of `Cc1ccc(S(=O)(=O)Cc2ccc(C(=O)N3CCCCCC3)o2)cc1`, the growth inhibition in test [1] is -10.6%; in test [2] it was -22.4%. In test [3], the viability increase is -1.93%. For the same compound, the results for the viability in test [4] and in test [5] were 98.8% and 96.2%, respectively. Moreover, the inhibition in test [6] is 1.73%. Further, the RAM network inhibition in test [7] is 8.33%.

For `COC(=O)C1=C(C)N(c2cc(Cl)cc(Cl)c2)C(=O)C1`, the growth inhibition was -2.8% in test [1] and -18.3% in test [2]. The viability increase in test [3] is -6.24%. Moreover, the viability was 28.2% in test [4] and 45.7% in test [5]. For the same compound, the inhibition in test [6] was 0.14%. In addition, in test [7], the RAM network inhibition is 2.04%.

Regarding `CCCc1nc(SCC(=O)Nc2cc(C)on2)c2c(=O)n(C)c(=O)n(C)c2n1`, the results for the growth inhibition in test [1] and in test [2] were 4.81% and 4.73%, respectively. Further, the viability increase in test [3] is -1.05%. The viability in test [4] was 97.1%; in test [5], 93%. Besides, in test [6], the inhibition is 3.88%. Also, the RAM network inhibition in test [7] was 4.78%.

Regarding `CC(C)(Oc1ccc(Cl)cc1)C(=O)Nc1cccnc1`, the values for the growth inhibition in test [1] and in test [2] were -4.86% and -6.65%, respectively. Also, the viability increase in test [3] was -3.43%. Besides, the viability is 92.6% in test [4] and 83.1% in test [5]. The inhibition in test [6] was 0.405%. In addition, in test [7], the RAM network inhibition is 1.94%.

Turning to `Cc1ccc(S(=O)(=O)N2CCCC(C(=O)O)C2)s1` (stereo unspecified), the figures for the growth inhibition in test [1] and in test [2] were -4.2% and -4.86%, respectively. In test [3], the viability increase is 1.27%. Further, the viability in test [4] is 97%; in test [5], 99.6%. Moreover, in test [6], the inhibition was 0.59%. Further, the RAM network inhibition in test [7] was -1.67%.

Turning to `COc1ccc(N2C(=O)C3CCCN3C2c2ccccc2)cc1` (stereo unspecified), the growth inhibition was 4.01% in test [1] and -9.51% in test [2]. The viability increase in test [3] was -0.65%. The figures for the viability in test [4] and in test [5] were 102% and 101%, respectively. Moreover, the inhibition in test [6] was 1.87%. In test [7], the RAM network inhibition was -0.32%.

On to `CCOC(=O)C1CCN(CC(O)COc2ccc(C(C)=O)cc2)CC1` (stereo unspecified), for which the growth inhibition in test [1] was -1.86%; in test [2] it was -5.14%. For the same compound, the viability increase in test [3] is -0.88%. The viability is 97.6% in test [4] and 91.6% in test [5]. In addition, the inhibition in test [6] was 0.87%. In addition, in test [7], the RAM network inhibition was 2.51%.

For `CCc1ccc(N(CC(=O)NC2CCCCC2)S(=O)(=O)c2c(C)noc2C)cc1`, the growth inhibition in test [1] is -9.43%; in test [2], -2.85%. The viability increase in test [3] was -1.23%. The viability was 92.2% in test [4] and 92.3% in test [5]. Besides, in test [6], the inhibition was 2.05%. Moreover, the RAM network inhibition in test [7] is 4.91%.

With `NC(=O)CSc1oc(-c2ccc(F)cc2)nc1S(=O)(=O)c1ccccc1`, the growth inhibition is -6.54% in test [1] and -10.7% in test [2]. Also, the viability increase in test [3] was -4.42%. Also, the viability is 92.7% in test [4] and 87.8% in test [5]. For the same compound, the inhibition in test [6] was 0.73%. Also, the RAM network inhibition in test [7] is 1.45%.

Regarding `C=CCn1c(SCCCC)nc(O)cc1=O`, the results for the growth inhibition in test [1] and in test [2] were 1.55% and 8.79%, respectively. For the same compound, the viability increase in test [3] was -0.11%. The figures for the viability in test [4] and in test [5] were 105% and 102%, respectively. For the same compound, the inhibition in test [6] is 0.02%. For the same compound, the RAM network inhibition in test [7] is -0.21%.

Turning to `COC(=O)CN(n1cnnc1)S(=O)(=O)c1ccccc1`, the growth inhibition was -9.75% in test [1] and -4.21% in test [2]. The viability increase in test [3] is -0.13%. Besides, the viability in test [4] is 99%; in test [5] it was 96.9%. Moreover, the inhibition in test [6] is 1.23%. The RAM network inhibition in test [7] was -0.62%.

Consider `O=C(CSc1nnc(Cn2c(=O)sc3ccccc32)n1-c1ccccc1)NCc1ccco1`, for which the figures for the growth inhibition in test [1] and in test [2] were -3.11% and -1.47%, respectively. In addition, the viability increase in test [3] is -4.7%. The viability in test [4] is 99.5%; in test [5], 98.1%. Also, in test [6], the inhibition was 1.22%. Further, the RAM network inhibition in test [7] is 6%.

`CCOC(=O)c1sc2nc(NC(=O)C3CC3)sc2c1C`: the growth inhibition in test [1] was -0.51%; in test [2] it was -2.08%. Further, the viability increase in test [3] is -5.8%. The viability in test [4] is 86%; in test [5], 82.2%. Moreover, in test [6], the inhibition is 4.2%. Also, the RAM network inhibition in test [7] was 3.96%.

Turning to `Clc1ccc(CCNc2ncnc3nc[nH]c23)cc1`, the growth inhibition in test [1] is 12.7%; in test [2] it was 48.5% (active). For the same compound, in test [3], the viability increase is 0.89%. For the same compound, the figures for the viability in test [4] and in test [5] were 74.7% and 77%, respectively. The inhibition in test [6] is -0.895%. In test [7], the RAM network inhibition was 2.97%.

For `CCCc1cc(C(=O)Nc2cc(Br)ccc2O)no1`, the growth inhibition in test [1] is -4.99%; in test [2], -3.92%. The viability increase in test [3] is -4.83%. The viability in test [4] was 89%; in test [5] it was 88.1%. Besides, in test [6], the inhibition is 2.76%. For the same compound, the RAM network inhibition in test [7] is 5.97%.

`Cc1cc(C)c(C)c(OCC(=O)NCCN(C)C)c1`: the growth inhibition in test [1] was -11.6%; in test [2] it was -3.56%. Also, the viability increase in test [3] is -1.08%. In addition, the viability was 91% in test [4] and 91.3% in test [5]. In addition, the inhibition in test [6] was 0.79%. Also, the RAM network inhibition in test [7] is 0.26%.

The values are drawn from PubChem BioAssay.
